SIAE inh – inhibitors of human sialic acid acetylesterase SIAE; Q9HAT2; SIAE FP-Rh probe binding, fluorescence polarization; inhibition, % at 9.66 µM; 370,000 compounds, 0.69% hits; AID 1053197;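 active = inhibition above a cutoff: mean of compounds within the control limits plus 3 SD of those, cut at about 17% in these data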;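 also: 0% = plate median of compound wells and 100% = probe without SIAE protein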
ABHD4 inh – inhibitors of mouse ABHD4. inhibition, % at 8.92 µM. purified mABHD4, FP-Rh probe fluorescence polarization. AID 720543. 370,000 compounds, 0.54% hits;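 active = inhibition exceeding the mean over every tested compound plus 3 SD, cut at about 30% in these data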;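 also: 0% = plate median of compound wells and 100% = S159A mutant with DMSO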
Target sequence (Q8VD66 whole entry, looked up): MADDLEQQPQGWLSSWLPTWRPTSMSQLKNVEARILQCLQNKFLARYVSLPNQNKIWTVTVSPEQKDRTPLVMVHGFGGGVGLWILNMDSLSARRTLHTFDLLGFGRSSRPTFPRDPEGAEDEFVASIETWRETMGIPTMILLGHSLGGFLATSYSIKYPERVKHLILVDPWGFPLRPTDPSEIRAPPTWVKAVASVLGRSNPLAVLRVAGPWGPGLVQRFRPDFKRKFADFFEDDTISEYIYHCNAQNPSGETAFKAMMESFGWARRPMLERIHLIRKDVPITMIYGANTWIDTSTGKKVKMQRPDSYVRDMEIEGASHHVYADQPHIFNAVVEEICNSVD
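Test system: mouse ABHD4 enzyme, wild type. Reagent: FP-Rh fluorescent activity-based probe, added after compound pre-incubation. Timing: pre-incubation 45 min, probe exposure 60 min, at 25 °C. Technique: FP readout, ex 525 nm / em 598 nm. Benchmarks: high control S159A mutant with DMSO, low control median of compound wells.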
rCAG RNA binder – binds r(CAG) RNA repeats; r(CAG) RNA repeat, TO-PRO-1 dye displacement fluorescence; inhibition, % at 3 µM; 370,000 compounds, 1.3% hits;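 active = inhibition above the plate cutoff, the mean of all test compounds on that plate plus 3 SD, cut at about 35% in these data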;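 also: 0% = DMSO alone and 100% = 100 µM mitoxantrone as full dye displacement; higher means more dye released from RNA so lower well fluorescence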
HTRA1 inhibitor – inhibitors of human serine peptidase HTRA1 | inhibition, % at 5.96 µM | Q92743 | 340,000 compounds, 0.5% hits | recombinant HTRA1, FP-rhodamine activity-based probe, fluorescence polarization; in the data active = inhibition above about 36%;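 also: 0% = enzyme with DMSO and 100% = wells lacking enzyme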
TCR CD3 inh – blocks the human TCR-CD3 interaction; TAMRA-labeled TCR probe fluorescence, biochemical; inhibition, % at 9.4 µM; 360,000 compounds, 0.37% hits; in the data active = inhibition above about 19%;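 also: recombinant mutant TCR 2C K166C tagged with TAMRA read by polarization; 0% = receptor in buffer alone and 100% = receptor with positive control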
rCAG binder conf – r(CAG) RNA repeat binding, confirmation. shares compounds with rCAG RNA binder. TO-PRO-1 dye displacement fluorescence. 4,300 compounds, 70% hits. inhibition, % at 3 µM;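 active = inhibition above a per-plate cutoff, the mean inhibition of sample wells plus 3 SD, cut at about 35% in these data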;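 also: loss of TO-PRO-1 fluorescence as compound displaces dye from 1x1 AA loop RNA; 0% = DMSO only wells and 100% = 100 µM mitoxantrone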
dCAG dye counter – counter-screen for rCAG RNA binders: DNA CAG dye complex inhibitors; d(CAG) DNA oligo TO-PRO-1 dye displacement, fluorescence; shares compounds with rCAG RNA binder; 4,300 compounds, 94% hits; inhibition, % at 3 µM; AID 652068;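 active = inhibition above its plate's cutoff, the mean test-well inhibition plus 3 SD, cut at about 4.8% in these data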;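 also: 0% = DNA dye mix with DMSO and 100% = 100 µM mitoxantrone; hits displace the dye from DNA and so lower well fluorescence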
Starred values were filed as active, the others as inactive; / = no result shown. This is a sample that favours compounds with a hit; in the whole collection about 2.5% have one here.

SMILES	SIAE inh	ABHD4 inh	rCAG RNA binder	HTRA1 inhibitor	TCR CD3 inh	rCAG binder conf	dCAG dye counter
CC[C@@H](C)[C@H](NC(=O)Cc1c(C)c2c(cc(C)c3c(C)c(C)oc32)oc1=O)C(=O)O	1	1	35*	1	-1	32	5.7*
Cc1ccc(/C=C2\SC(=S)N(C(Cc3ccccc3)C(=O)O)C2=O)cc1 (centres undefined)	16	2	42*	-25	-3	80*	37*
CCCCc1ccc(NC(=O)Nc2cccnc2)cc1	-4	-16	5	-27	6	/	/
Fc1cccc(Cc2c(-c3cccc(Br)c3)nc3ccc(Cl)cn23)c1	-10	-62	46*	/	-5	25	5.9*
Fc1cccc2sc(Nc3nc4cc5c(cc4s3)OCO5)nc12	13	9	67*	-2	-4	54*	33*
O=C(Nc1ccccc1N1CCOCC1)c1ccccc1NS(=O)(=O)c1ccc(F)cc1	-3	-3	22	-2	-5	/	/
CCn1c2ccccc2c2cc(NC(=O)CSc3nccc(=O)[nH]3)ccc21	12	15	44*	9	2	40*	16*
NC(C(=O)O)C1ON=C(Cl)C1O (centres undefined)	9	4	41*	-2	-3	3	3
Cc1nccc(-c2cccc(N/N=C(\C#N)C(=O)c3ccccc3)c2)n1	0	6	51*	1	-2	35*	9.3*
C[C@H](NC(=O)c1cc2c([nH]c3ccccc32)c(-c2ccccc2)n1)C(=O)O	-13	-2	22	-3	1	/	/
COC(=O)c1sc(N2C(=O)C(O)=C(C(=O)c3ccc(C)o3)C2c2cc(OC)ccc2OC)nc1C (centres undefined)	-2	-7	44*	-12	-5	60*	18*
Cc1cc(C)c(NC(=O)COC(=O)Cc2ccsc2)c(C)c1	5	-2	-2	-4	1	/	/
COC(=O)c1c(NC(=O)/C=C/C(=O)O)sc(C)c1-c1ccc(C)cc1	-1	4	21	-8	5	/	/
Clc1ccc(CN(Cc2ccc(Cl)cc2)c2nn[nH]n2)cc1	-7	4	39*	-8	-4	27	5.4*
N#Cc1c(-c2cccs2)nc(SCc2ccc(Cl)cc2)[nH]c1=O	-39	-121	87*	-143	-7	88*	68*
CC1CCN(c2ccc(NC(=O)Cc3ccccc3)cc2)CC1	-2	-7	-5	-10	-2	/	/
CN1CCc2c(sc3nc(SCC(N)=O)n(-c4ccc(Cl)cc4)c(=O)c23)C1	-9	-5	14	-10	-6	/	/
O=C(/C=C/c1cccc(F)c1)Nc1cc(S(=O)(=O)N2CCOCC2)ccc1N1CCCC1	5	4	7	0	-6	/	/
Oc1csc(Cc2nc(-c3ccc4ccccc4c3)cs2)n1	-9	27	36*	10	-4	32	18*
CCOC(=O)C1=C(c2ccccc2)NC(=O)NC1c1ccc(O)c(Cl)c1 (centres undefined)	2	-2	0	2	5	/	/
CCCN=C1N/C(=C\c2ccco2)C(=O)N1c1ccccc1	1	7	13	11	-2	/	/
CCCCc1cc(=O)oc2c(C)c(OCC(=O)N3CCC(C(=O)O)(c4ccccc4)CC3)ccc12	-9	3	40*	-10	6	52*	13*
COc1cccc(CNC2CCC23CCC(C)CC3)c1 (centres undefined)	0	8	/	/	/	/	/
Nc1ccc(C(=O)N(CCO)CCO)cc1	6	0	-2	4	5	/	/
COc1ccc(OC(=O)c2cc(S(=O)(=O)N3CCCC3)ccc2Cl)cc1	-2	-4	-4	-1	3	/	/
SMILES	SIAE inh	ABHD4 inh	rCAG RNA binder	HTRA1 inhibitor	TCR CD3 inh	rCAG binder conf	dCAG dye counter
CC1(C(=O)NS(=O)(=O)c2ccc(F)cc2F)CCN1C(=O)Cc1ccc(-c2ccccc2)cc1 (centres undefined)	-14	-3	58*	/	1	44*	11*
COc1cc(/C=N/N=C2/NC(=O)C(CC(=O)O)S2)ccc1OCc1ccc(Cl)cc1 (centres undefined)	5	-6	54*	-3	18	38*	10*
CCc1nnc(NS(=O)(=O)c2ccc(NC(=O)Nc3ccc(OC)cc3)cc2)s1	-3	7	54*	-1	0	25	6.9*
CCN(CC)S(=O)(=O)c1ccc(NC(=S)Nc2ccccc2)cc1	10	1	6	-5	4	/	/
O=C(Nc1cccc(C(=O)O)c1)/C(=C/c1ccc2c(c1)OCO2)NC(=O)c1cccc(Br)c1	7	-10	42*	-6	3	25	6.1*
COc1nc(N(C)S(=O)(=O)c2ccc(C)cc2)nc(C)c1Br	-4	-8	-1	-4	0	/	/
Cc1ccc(-c2n[nH]c(=S)n2/N=C/C=C\c2ccccc2[N+](=O)[O-])cc1	3	4	35*	-13	4	33	11*
CCn1c(SCC(=O)Nc2ccc3c(c2)c2ccccc2n3CC)nnc1-c1ccco1	9	16	35*	23	1	31	13*
CCOc1ccc(-c2nn3c(-c4ccc(F)cc4)nnc3s2)cc1	-2	-2	5	-6	6	/	/
Cc1n[nH]c(=O)c2c(NC(=O)CSc3nn(-c4ccc(F)cc4)c(=S)s3)oc(C)c12	-3	5	40*	-4	2	28	13*
Cc1ccc(S(=O)(=O)N2[C@@H](c3ccccc3F)C(C(=O)O)=CC[C@H]2c2ccc3c(c2)OCO3)cc1	4	13	46*	-8	-9	41*	10*
C=CCc1cccc(CNn2cnnc2)c1O	3	4	-2	7	-7	/	/
CC(NS(=O)(=O)c1ccc2c(c1)OCCO2)c1ccccc1 (centres undefined)	-7	-1	8	3	-4	/	/
COc1ccccc1/C=C1\SC(=S)N(CCC(=O)Nc2ccc(C(=O)O)c(O)c2)C1=O	-39	-89	91*	-86	5	85*	59*

Screening results deposited in PubChem BioAssay by The Scripps Research Institute Molecular Screening Center.
